Apaf1 inhib – human Apaf-1 inhibition; reconstituted apoptosome caspase-3 activity, DEVD-Rh110 fluorescence; hit rate 0.71% among 330,000; inhibition, % at 20 µM; active = inhibition of at least 40% at 20 µM;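 also: plate controls were DMSO wells for no effect and DEVD-CHO caspase inhibitor wells for full effect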
Target sequence (O14727 whole entry, looked up): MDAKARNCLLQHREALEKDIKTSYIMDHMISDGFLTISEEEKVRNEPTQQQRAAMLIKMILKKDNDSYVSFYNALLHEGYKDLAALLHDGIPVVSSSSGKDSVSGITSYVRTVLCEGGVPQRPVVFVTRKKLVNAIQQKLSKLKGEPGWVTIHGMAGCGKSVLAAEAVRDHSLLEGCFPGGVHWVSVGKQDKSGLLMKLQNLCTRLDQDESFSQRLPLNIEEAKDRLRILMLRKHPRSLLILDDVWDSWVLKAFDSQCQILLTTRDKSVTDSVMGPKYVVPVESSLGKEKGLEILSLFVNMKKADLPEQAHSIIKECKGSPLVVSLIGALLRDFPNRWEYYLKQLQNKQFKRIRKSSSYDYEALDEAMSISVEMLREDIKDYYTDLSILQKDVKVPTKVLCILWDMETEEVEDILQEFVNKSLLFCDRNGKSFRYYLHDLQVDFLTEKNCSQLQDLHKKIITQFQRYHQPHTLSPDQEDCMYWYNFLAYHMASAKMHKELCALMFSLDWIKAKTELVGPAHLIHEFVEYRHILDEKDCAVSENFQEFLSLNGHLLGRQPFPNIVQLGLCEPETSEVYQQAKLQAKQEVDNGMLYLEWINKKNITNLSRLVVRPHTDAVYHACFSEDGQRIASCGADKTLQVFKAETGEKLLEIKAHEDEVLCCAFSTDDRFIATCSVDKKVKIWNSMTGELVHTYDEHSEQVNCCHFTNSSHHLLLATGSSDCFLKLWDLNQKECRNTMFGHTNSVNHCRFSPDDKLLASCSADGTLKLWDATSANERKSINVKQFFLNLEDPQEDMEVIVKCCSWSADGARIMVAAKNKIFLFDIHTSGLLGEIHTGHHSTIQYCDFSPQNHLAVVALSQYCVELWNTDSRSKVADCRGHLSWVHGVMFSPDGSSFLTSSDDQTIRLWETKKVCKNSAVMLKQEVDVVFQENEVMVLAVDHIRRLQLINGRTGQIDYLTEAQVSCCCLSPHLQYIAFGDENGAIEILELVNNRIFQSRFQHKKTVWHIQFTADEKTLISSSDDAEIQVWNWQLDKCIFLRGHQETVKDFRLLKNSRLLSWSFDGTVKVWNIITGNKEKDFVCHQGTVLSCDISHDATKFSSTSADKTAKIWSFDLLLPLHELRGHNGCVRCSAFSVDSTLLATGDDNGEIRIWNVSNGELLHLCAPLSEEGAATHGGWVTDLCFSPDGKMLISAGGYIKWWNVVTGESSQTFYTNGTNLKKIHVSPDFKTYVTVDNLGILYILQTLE
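Material: cell-free apoptosome with Apaf-1, procaspase-3 and caspase-9; Buffer or medium: Hepes pH 7.5 with detergent and BSA; Reagent: cytochrome c trigger plus (Z-DEVD)2-Rh110 caspase-3 substrate; Times: compound with Apaf-1, dATP, procaspase-3 30 min, then 50 min reaction, room temperature; Technique: Rh110 fluorescence intensity.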
SENP7 inh – inhibitors of human SENP7 protease; hit rate 1.5% among 330,000; Q9BQF6; recombinant SENP7, Z-RLRGG-aminoluciferin luminescence, 40 min; inhibition, % at 5 µM; AID 434973;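 active = inhibition above about 50% at the single test dose, limit read from the data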;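 also: plate controls were DMSO with enzyme for no effect and no enzyme buffer wells for full effect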
SENP8 block-1 – inhibitors of human SENP8 protease; Q96LD8; purified SENP8, Z-RLRGG-aminoluciferin cleavage, luminescence; AID 2540; hit rate 1.2% among 330,000; inhibition, % at 10 µM; in the data active = inhibition above about 50%
SENP8 block-2 – inhibitors of human SENP8 protease. Q96LD8. hit rate 0.64% among 360,000. recombinant SENP8, Nedd8 substrate fluorescence. AID 602440. inhibition, % at 20 µM; in the data active = inhibition mostly above about 40%, no sharp cut-off; inactive = mostly below about 27%
UBC13 inh – human UBC13 polyubiquitination inhibition; P61088; UBC13 polyubiquitin chain formation, TR-FRET; inhibition, % at 20 µM; hit rate 0.47% among 330,000; AID 485273; in the data active = inhibition above about 45%, passing the limit was not always enough; inconclusive = no clear call, values can overlap the other calls
SENP6 inh – SENP6 protease inhibition. inhibition, % at 10 µM. Q9GZR1. hit rate 1.8% among 330,000. Recombinant SENP6 catalytic domain, aminoluciferin luminescence;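 active = inhibition above about 50% at the single tested dose, limit read from the data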;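 also: plate controls were DMSO wells with enzyme for no effect and DMSO wells lacking enzyme for full effect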
Apaf-1 inh conf2 – Apaf-1 inhibition, single-dose confirmed; shares compounds with Apaf1 inhib; reconstituted apoptosome, caspase-3 DEVD-Rh110 fluorescence; inhibition, % at 20 µM; hit rate 25% among 1,800;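 active = mean inhibition of at least 40% at 20 µM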;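 also: plate controls were DMSO wells for no effect and DEVD-CHO caspase inhibitor control wells for full effect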
Rh110 interf inh – Rh110 signal interference in Apaf-1 inhibitor counter-screen | shares compounds with Apaf1 inhib | Rh110 fluorescence interference, quenched caspase reaction | activation (fluorescence interference), % at 20 µM | 1,800 tested, under 10 active | AID 504615;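 active = signal rise of 40% or more at 20 µM, treated as a fluorescence artifact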
Fluor interf inh – shows fluorescence interference in the Apaf-1 inhibitor assay format; shares compounds with Apaf1 inhib; fluorescence interference counterscreen, Apaf-1 assay format; IC50, µM; 460 tested, under 10 active; call rule not given here
* marks the source's active call; other numbers are inactive results; i = inactive; ? = inconclusive; · = no result given. A selection: hits, their analogues and other compounds. The true share with any hit is near 3%.

SMILES	Apaf1 inhib	SENP7 inh	SENP8 block-1	SENP8 block-2	UBC13 inh	SENP6 inh	Apaf-1 inh conf2	Rh110 interf inh	others
CC(=O)c1cccc(N(CC(=O)Nc2ccccc2C(=O)N2CCCC2)S(C)(=O)=O)c1	-323	-1	5	7	5	-3	·	·
CC1CN(Cc2c(O)ccc3c2oc(=O)c2ccccc23)CC(C)O1 (centres undefined)	44*	-3	-3	-114	37	16	37	7
COc1ccc(CN2CCC(C(=O)Nc3ccc(Oc4cccnc4)cc3)CC2)cc1	58*	-10	1	3	5	11	17	16
CC(=O)c1ccc(N/C=C\C(=O)c2ccc(C)cc2)cc1	7	19	-2	-369	-5	-17	·	·
COc1ccc(-c2sc3cc4c(cc3c2-c2ccc(OCCN3CCCCC3)cc2)OCO4)cc1	59*	6	·	-324	·	·	6	9
CCN1/C(=C/c2ccc3cc(C)ccc3[n+]2CC)Sc2ccc3sccc3c21	62*	5	26	34	?	-75	60*	-9	Fluor interf inh=>100
CCn1c(=O)cc(SCC(=O)N2CCN(C)CC2)c2ccccc21	0	-2	-2	-17	15	-10	·	·
O=C(Cc1cccc(C(F)(F)F)c1)OCC(=O)N1CCN(S(=O)(=O)c2ccc(Cl)cc2)CC1	51*	-14	-8	2	-8	-22	28	-9
CC(C)=CCC/C(C)=C/CNC(=O)C[C@H]1C[C@H](C(=O)N2CCOCC2)[C@@]2(C)c3[nH]c4cc(-c5ccco5)ccc4c3CCN2C1=O	44*	-4	·	-369	·	·	17	3
O=c1[nH]c(-c2ccccc2)c(-c2ccccc2)nc1[N+](=O)[O-]	13	-3	-8	6	3	-17	·	·
Cc1nc2oc3ccccc3c(=O)c2cc1C(=O)O	-5	-7	-4	-1	4	7	·	·
COc1ccccc1C(=O)NCC(=O)NCCC(c1ccccc1)c1ccccc1	10	-6	5	6	8	2	·	·
CC(C)c1ccc(/C=N/Nc2cc(N3CCOCC3)nc(N3CCOCC3)n2)cc1	62*	-2	-10	3	-8	4	46*	11	Fluor interf inh=>100
Clc1ccc(C2=Nn3c(nnc3-c3n[nH]c4c3CCC4)SC2)cc1Cl	43*	-3	-4	10	13	-2	34	4
O=C1C(SCCO)=C(SCCO)C(=O)c2ccccc21	97*	56*	89*	-73	-124	89*	96*	0	Fluor interf inh=>100
COC(=O)c1ccc(C(=O)Nc2ccc(N)cc2N)cc1	48*	27	6	15	-16	9	13	1
Cc1cccc(NC(=O)CSCC(=O)N(C)Cc2ccc(Cl)c(Cl)c2)c1	63*	-12	-6	5	28	-1	46*	12	Fluor interf inh=>100
CCN(Cc1ccccc1)S(=O)(=O)c1ccc(C(=O)N(CCCN(C)C)c2nc3cc(OC)ccc3s2)cc1	40*	-1	-4	13	39	-2	15	12
CN(c1ccccc1C(=O)Nc1ccc(F)c(Cl)c1)S(C)(=O)=O	-13	-7	1	3	2	-2	·	·
COc1ccc(C(=O)OCCCc2cc3ccccc3c(=O)o2)cc1	2	-6	-11	-4	-3	2	·	·
C1CN(c2nc3nonc3nc2N2CCSCC2)CCO1	-28	2	0	35	6	-5	·	·
COc1ccc(NC(=O)CN(C)C(=O)C2CSC3(C)CCC(=O)N23)cc1 (centres undefined)	43*	0	1	11	26	11	34	16
COC(=O)c1cccc(NC(=O)c2ccc(OC)c(Cl)c2)c1	3	8	6	12	-2	-13	·	·
CN(C)CCCN1c2ccccc2Sc2ccc(C(F)(F)F)cc21	43*	3	-3	-36	27	0	9	16
O=c1cc(-c2ccco2)oc2ccc(Cl)cc12	·	·	·	-401	·	·	·	·
SMILES	Apaf1 inhib	SENP7 inh	SENP8 block-1	SENP8 block-2	UBC13 inh	SENP6 inh	Apaf-1 inh conf2	Rh110 interf inh	others
COc1cc2c(cc1OC)CN(CC(=O)Nc1ccc(C)c(S(=O)(=O)N3CCOCC3)c1)CC2	5	1	-8	-50	-2	10	·	·
COC(=O)c1ccc(Cn2c(C)c(C(=O)NCc3cccc(C(F)(F)F)c3)sc2=O)o1	·	·	·	8	·	·	·	·
Cc1nn(-c2ccccc2)c(C)c1CN(C)C(=O)c1ccc(S(=O)(=O)NCc2ccco2)cc1	49*	-6	-9	9	1	-7	14	2
O=C1C(=O)N(CCN2CCOCC2)C(c2ccccc2)/C1=C(\O)c1ccc2c(c1)OCCO2 (centres undefined)	50*	-4	-11	-11	-23	3	1	5
Cc1cc(Br)cn2c(Cc3ccccc3)c(-c3ccc(C#N)cc3)nc12	·	·	·	-74	·	·	·	·
O=C(/C=C/c1ccccc1)NCCOc1ccccc1	-6	-3	-3	27	-5	-5	·	·
Cc1cc(F)ccc1NC(=O)Cn1c(C)csc1=O	-5	4	6	-8	0	9	·	·
CC1=NN(c2ccc(C(=O)O)c(N)c2)C(=O)C1	62*	18	-1	-44	-42	35	7	-2
Oc1ccc(/C=N/Nc2cc(N3CCCC3)nc(N3CCCC3)n2)cc1O	60*	6	8	-127	3	33	89*	3	Fluor interf inh=>100
CCN(CC)C(=O)CSc1nnc(-c2ccc(F)cc2)n1N	-2	1	-3	11	3	22	·	·
Cc1ccc(-c2cc(C(=O)NCCCN3CCOCC3)c3ccc(Cl)c(C)c3n2)cc1	55*	-1	-3	-241	28	-6	24	11
CC(=O)N(C1=C(Cl)C(=O)c2ccccc2C1=O)C1CCCCC1	85*	21	45	-113	-58	51*	90*	5	Fluor interf inh=>100
CCC1C(=O)N=C(SCC(=O)Nc2nc3ccccc3s2)NC1=O (centres undefined)	70*	-1	2	5	1	15	2	9
CN(C(=O)c1ccccc1C(=O)OCC(=O)c1ccc(F)c(F)c1)C1CCCCC1	18	-3	0	1	0	1	·	·
OC(CNC1CCCc2ccccc21)COc1ccc2ccccc2c1 (centres undefined)	47*	-15	-12	14	24	2	15	14

Screening data deposited in PubChem BioAssay by Sanford-Burnham Center for Chemical Genomics.
